{"data": "Measured values of several laboratories", "target": "Serine/threonine-protein kinase OSR1 (OXSR1, Homo sapiens, UniProt O95747)", "note": "Compare with care: the assays were run in different laboratories."}
{"Structure (SMILES)": "C[C@H](c1ccc(F)cc1)N(Cc1cccc(C(=O)O)c1)C(=O)c1cnc2ccccc2c1", "read-out": "cell-free assay", "method": "competition with immobilised ligand", "concentration": "1 µM", "remaining binding": "100%"}
{"Structure (SMILES)": "C=CC(=O)N1CCC(C(=O)NCC(=O)N2CCN(c3nc(-c4cnc(N)nc4C(F)F)nc(N4CCOCC4)n3)CC2)CC1", "read-out": "binding", "method": "competition with immobilised ligand", "concentration": "1 µM", "remaining binding": "100%"}
{"Structure (SMILES)": "CCN1CCN(Cc2ccc(C(=O)Nc3ccc(C)c(Oc4ccc5c(c4)CC(=O)N5)c3)cc2C(F)(F)F)CC1", "read-out": "binding", "method": "competition with immobilised ligand", "concentration": "1 µM", "remaining binding": "97%"}
{"Structure (SMILES)": "COc1ncc2cc3ccccc3nc2c1C#N", "read-out": "cell-free assay", "method": "competition with immobilised ligand", "concentration": "5 µM", "remaining binding": "100%"}
{"Structure (SMILES)": "CN(c1nccc(-c2cnn3ncccc23)n1)C1CC1", "read-out": "binding", "concentration": "1 µM", "remaining binding": "100%"}
{"Structure (SMILES)": "C[C@@H]1CN(c2cc(-c3nn(C)c4ccc(OC5(C)CC5)cc34)ncn2)C[C@H](C)O1", "read-out": "cell-free assay", "method": "competition with immobilised ligand", "concentration": "1 µM", "remaining binding": "93%"}
{"Structure (SMILES)": "Nc1ncc2c(n1)-c1c([nH]c3ccc(C#CC4CC4)cc13)CCCC2", "read-out": "binding", "method": "competition with immobilised ligand", "concentration": "1 µM", "remaining binding": "86%"}
{"Structure (SMILES)": "O=S(=O)(NC1CCC(c2cc(F)ccc2F)(S(=O)(=O)c2ccc(Cl)cc2)CC1)C(F)(F)F (stereo not shown)", "read-out": "cell-free assay", "method": "competition with immobilised ligand", "concentration": "1 µM", "remaining binding": "91%"}
{"Structure (SMILES)": "Cc1cnc(Nc2ccc(C(=O)N3CCC(N4CCCC4)CC3)cc2)nc1-c1cc2ccccc2s1", "read-out": "binding", "method": "competition with immobilised ligand", "concentration": "1 µM", "remaining binding": "81%"}
{"Structure (SMILES)": "COc1ccnn2ncc(-c3ccnc(N(C)C)n3)c12", "read-out": "binding", "concentration": "1 µM", "remaining binding": "87%"}
{"Structure (SMILES)": "O=C(c1ccc(Nc2ncc(Cl)c(-c3cc4ccccc4s3)n2)cc1)N1CCC(N2CCCC2)CC1", "read-out": "binding", "method": "competition with immobilised ligand", "concentration": "1 µM", "remaining binding": "74%"}
{"Structure (SMILES)": "CO[C@H]1CC[C@H](CNc2ccc(S(=O)(=O)NC(=O)c3ccc(N4CCN(CC5=C(c6ccc(Cl)cc6)CC(C)(C)CC5)CC4)cc3Oc3cnc4[nH]ccc4c3)cc2[N+](=O)[O-])CC1", "read-out": "cell-free assay", "method": "competition with immobilised ligand", "concentration": "1 µM", "remaining binding": "76%"}
{"Structure (SMILES)": "CC1CCCN1c1nccc(-c2cnn3ncccc23)n1 (stereo not shown)", "read-out": "binding", "concentration": "1 µM", "remaining binding": "100%"}
{"Structure (SMILES)": "CNC(=O)[C@@H]1CC[C@@H](n2c(-c3ccc4cnccc4c3)nc3ccc(C(=O)NCc4cccc(C(N)=O)c4)cc32)C1", "read-out": "binding", "method": "competition with immobilised ligand", "concentration": "1 µM", "remaining binding": "100%"}
{"Structure (SMILES)": "C[C@@H]1CCN(c2nccc(-c3cnn4ncccc34)n2)C1", "read-out": "binding", "concentration": "1 µM", "remaining binding": "75%"}
{"Structure (SMILES)": "O=C(Nc1c[nH]nc1C(=O)NC1CCNCC1)c1cc(F)cc(F)c1", "read-out": "binding", "method": "competition with immobilised ligand", "concentration": "1 µM", "remaining binding": "100%"}
{"Structure (SMILES)": "O=C(c1ccc(Nc2nccc(-c3cc4ccccc4s3)n2)cc1)N1CCC(N2CCCC2)CC1", "read-out": "binding", "method": "competition with immobilised ligand", "concentration": "1 µM", "remaining binding": "100%"}
{"Structure (SMILES)": "CS(=O)(=O)N1CCCC(NC(=O)[C@H](CCC2CCCCC2)NC(=O)c2ccc(CNc3ncnc4c3nnn4-c3ccccc3)cc2)C1 (stereo partly shown)", "read-out": "cell-free assay", "method": "competition with immobilised ligand", "concentration": "0.1 µM", "remaining binding": "100%"}
{"Structure (SMILES)": "N[C@@H]1CCN(c2nccc(-c3cnn4ncccc34)n2)C1", "read-out": "binding", "concentration": "1 µM", "remaining binding": "100%"}
{"Structure (SMILES)": "O=C(Nc1cccnn1)N1CCC(=Cc2cccc(Oc3ccc(C(F)(F)F)cn3)c2)CC1", "read-out": "cell-free assay", "method": "competition with immobilised ligand", "concentration": "1 µM", "remaining binding": "100%"}
{"Structure (SMILES)": "F[C@@H]1CCN(c2nccc(-c3cnn4ncccc34)n2)C1", "read-out": "binding", "concentration": "1 µM", "remaining binding": "100%"}
{"Structure (SMILES)": "C[C@@H](c1ccc(-n2cnc3c(N)ncnc32)cc1)N1CCc2nn(C)c(Cc3ccccc3)c2C1=O", "read-out": "binding", "method": "competition with immobilised ligand", "concentration": "0.1 µM", "remaining binding": "72%"}
